{"source": "ChEMBL document CHEMBL4364267", "about": "“Hydrogen sulfide donating ent-kaurane and spirolactone-type 6,7-seco-ent-kaurane derivatives: Design, synthesis and antiproliferative properties” (Eur J Med Chem, 2019)", "key": {"Bel-7402 [1]": {"test_system": "Bel-7402", "test": "Cell cycle arrest in human Bel7402 cells assessed as accumulation of cells at G2 phase at 0.45 uM after 48 hrs by propidium iodide/RNase staining based flow cytometric analysis (reference value: 29.97%)", "assay_type": "functional"}, "Bel-7402 [2]": {"test_system": "Bel-7402", "test": "Induction of mitochondrial membrane potential loss in human Bel7402 cells assessed as cell population with intact mitochondrial membrane potential at 1.80 uM after 48 hrs by JC1 staining-based flow cytometry analysis (reference value: 98.67%)", "assay_type": "functional", "in_short": "(§1)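 Bel-7402 cells in 6-well plates exposed for 48 h to 0, 0.45, 0.90 or 1.80 μM, DMSO as vehicle. Washed with PBS and stained with JC-1 at room temperature in the dark. Cells with collapsed membrane potential counted by flow cytometry.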"}, "Bel-7402 [3]": {"test_system": "Bel-7402", "test": "Induction of apoptosis in human Bel7402 cells assessed as increase in cytochrome C expression at 0.90 to 1.80 uM after 48 hrs by Western blot analysis", "assay_type": "functional, cell-based"}, "[4]": {"test": "Selectivity index, ratio of IC50 for human PBMC to IC50 for human Bel7402 cells after 72 hrs by MTT assay", "assay_type": "toxicity", "details": "PBMC versus Bel7402 cells, read-out: Ratio IC50"}, "Bel-7402 [5]": {"test_system": "Bel-7402", "test": "Induction of apoptosis in human Bel7402 cells assessed as viable cells at 0.90 uM after 48 hrs by Annexin V-FITC/propidium iodide staining based flow cytometry (reference value: 97.22%)", "assay_type": "functional", "details": "Bel-7402, 48 h, read-out: Activity", "in_short": "(§2)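 Bel-7402 cells in 6-well plates treated with 0, 0.45, 0.90 or 1.80 μM, washed twice with PBS and resuspended in annexin V binding buffer. Stained with annexin V-FITC and PI for 15 min at room temperature in the dark, then analysed by flow cytometry. Methods state 24 h exposure; the figure legend states 48 h.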"}, "Bel-7402 [6]": {"test_system": "Bel-7402", "test": "Induction of apoptosis in human Bel7402 cells assessed as reduction in PARP expression at 0.45 to 1.80 uM after 48 hrs by Western blot analysis", "assay_type": "functional, cell-based"}, "Bel-7402 [7]": {"test_system": "Bel-7402", "test": "Induction of mitochondrial membrane potential loss in human Bel7402 cells assessed as cell population with mitochondrial membrane potential collapse at 1.80 uM after 48 hrs by JC1 staining-based flow cytometry analysis (reference value: 1.28%)", "assay_type": "functional", "in_short": "as §1"}, "Bel-7402 [8]": {"test_system": "Bel-7402", "test": "Induction of apoptosis in human Bel7402 cells assessed as necrotic cells at 0.45 uM after 48 hrs by Annexin V-FITC/propidium iodide staining based flow cytometry (reference value: 0.01%)", "assay_type": "functional", "in_short": "as §2"}, "Bel-7402 [9]": {"test_system": "Bel-7402", "test": "Cell cycle arrest in human Bel7402 cells assessed as accumulation of cells at G1 phase at 0.45 uM after 48 hrs by propidium iodide/RNase staining based flow cytometric analysis (reference value: 30.95%)", "assay_type": "functional"}, "Bel-7402 [10]": {"test_system": "Bel-7402", "test": "Induction of apoptosis in human Bel7402 cells assessed as reduction in Bcl-2 expression at 0.90 to 1.80 uM after 48 hrs by Western blot analysis", "assay_type": "functional, cell-based"}, "[11]": {"test": "Induction of H2S generation in PBS containing Na2S and MB+ cocktail in presence of TCEP/L-cysteine measured at 15 to 20 mins after 20 mins compound incubation by methylene blue dye based UV-Vis spectrophotometric method", "assay_type": "functional", "in_short": "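Na2S standards (5–150 μM) in sodium phosphate buffer reacted 20 min at room temperature with methylene blue cocktail (FeCl3/HCl, N,N-dimethyl-1,4-phenylenediamine/HCl, Zn(OAc)2) to build a 670 nm calibration curve. Compounds from 40 mM THF stock added to phosphate buffer with 1 mM TCEP or L-cysteine. Aliquots taken into the cocktail at set times, incubated 20 min, read at 670 nm. Mean of three experiments.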"}, "Bel-7402 [12]": {"test_system": "Bel-7402", "test": "Induction of mitochondrial membrane potential loss in human Bel7402 cells assessed as cell population with intact mitochondrial membrane potential at 0.45 uM after 48 hrs by JC1 staining-based flow cytometry analysis (reference value: 98.67%)", "assay_type": "functional", "in_short": "as §1"}, "Bel-7402 [13]": {"test_system": "Bel-7402", "test": "Induction of mitochondrial membrane potential depolarization in human Bel7402 cells after 48 hrs by JC1 staining-based flow cytometry analysis", "assay_type": "functional, cell-based", "in_short": "as §1"}, "Bel-7402 [14]": {"test_system": "Bel-7402", "test": "Cell cycle arrest in human Bel7402 cells assessed as accumulation of cells at G2 phase at 1.80 uM after 48 hrs by propidium iodide/RNase staining based flow cytometric analysis (reference value: 29.97%)", "assay_type": "functional"}, "SGC-7901": {"test_system": "SGC-7901", "test": "Antiproliferative activity against human SGC7901 cells assessed as reduction in cell viability after 72 hrs by MTT assay", "assay_type": "functional, cell-based", "details": "SGC-7901, 72 h", "in_short": "(§3)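 MTT assay over 72 h, compounds at 64, 16, 4, 1, 0.25, 0.0625 and 0.015625 μM. MTT solution (5 mg/mL) and DMSO added afterwards, 10 min at room temperature, absorbance read at 490 nm. IC50 calculated as the mean ± SD of three independent experiments.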"}, "Bel-7402 [15]": {"test_system": "Bel-7402", "test": "Induction of apoptosis in human Bel7402 cells assessed as necrotic cells at 0.90 uM after 48 hrs by Annexin V-FITC/propidium iodide staining based flow cytometry (reference value: 0.01%)", "assay_type": "functional", "in_short": "as §2"}, "Bel-7402 [16]": {"test_system": "Bel-7402", "test": "Induction of apoptosis in human Bel7402 cells assessed as increase in cleaved caspase-3 expression at 0.90 to 1.80 uM after 48 hrs by Western blot analysis", "assay_type": "functional, cell-based"}, "Bel-7402 [17]": {"test_system": "Bel-7402", "test": "Induction of apoptosis in human Bel7402 cells assessed as viable cells at 1.80 uM after 48 hrs by Annexin V-FITC/propidium iodide staining based flow cytometry (reference value: 97.22%)", "assay_type": "functional", "details": "Bel-7402, 48 h, read-out: Activity", "in_short": "as §2"}, "K562": {"test_system": "K562", "test": "Antiproliferative activity against human K562 cells assessed as reduction in cell viability after 72 hrs by MTT assay", "assay_type": "functional, cell-based", "details": "K562, 72 h", "in_short": "as §3"}, "Bel-7402 [18]": {"test_system": "Bel-7402", "test": "Induction of apoptosis in human Bel7402 cells assessed as late apoptotic cells at 0.90 uM after 48 hrs by Annexin V-FITC/propidium iodide staining based flow cytometry (reference value: 0.68%)", "assay_type": "functional", "in_short": "as §2"}, "Bel-7402 [19]": {"test_system": "Bel-7402", "test": "Induction of morphological changes in human Bel7402 cells assessed as chromatin shrinkage at 0.45 to 1.80 uM after 48 hrs by Hoechst 33258 staining-based fluorescent microscopic analysis", "assay_type": "functional, cell-based", "in_short": "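Bel-7402 cells cultured 24 h in 6-well plates at 37 °C, then exposed 48 h to 0, 0.45, 0.90 or 1.80 μM. Harvested by mild trypsinization and washed twice with PBS. Stained with Hoechst 33258 (2 mg/mL) for 15 min at room temperature in the dark, washed, and viewed by fluorescence microscopy.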"}, "Bel-7402 [20]": {"test_system": "Bel-7402", "test": "Induction of apoptosis in human Bel7402 cells assessed as viable cells at 0.45 uM after 48 hrs by Annexin V-FITC/propidium iodide staining based flow cytometry (reference value: 97.22%)", "assay_type": "functional", "details": "Bel-7402, 48 h, read-out: Activity", "in_short": "as §2"}, "Bel-7402 [21]": {"test_system": "Bel-7402", "test": "Cell cycle arrest in human Bel7402 cells assessed as accumulation of cells at S phase at 0.45 uM after 48 hrs by propidium iodide/RNase staining based flow cytometric analysis (reference value: 39.09%)", "assay_type": "functional"}, "Bel-7402 [22]": {"test_system": "Bel-7402", "test": "Antiproliferative activity against human Bel7402 cells assessed as reduction in cell viability after 72 hrs by MTT assay", "assay_type": "functional, cell-based", "details": "Bel-7402, 72 h", "in_short": "as §3"}, "Bel-7402 [23]": {"test_system": "Bel-7402", "test": "Induction of mitochondrial membrane potential loss in human Bel7402 cells assessed as cell population with mitochondrial membrane potential collapse at 0.45 uM after 48 hrs by JC1 staining-based flow cytometry analysis (reference value: 1.28%)", "assay_type": "functional", "in_short": "as §1"}, "Bel-7402 [24]": {"test_system": "Bel-7402", "test": "Induction of apoptosis in human Bel7402 cells assessed as necrotic cells at 1.80 uM after 48 hrs by Annexin V-FITC/propidium iodide staining based flow cytometry (reference value: 0.01%)", "assay_type": "functional", "in_short": "as §2"}}, "note": "Calls of active or inactive are those of the source. The calls are words filed in the database; no cut-off is given here."}
{"compound": "C=C1C(=O)[C@@]23C(=O)OC[C@]4(C(=O)CCC(C)(C)[C@H]4C=O)[C@@H]2CC[C@@H]1[C@H]3OC(=O)CCCC(=O)Oc1ccc(-c2cc(=S)ss2)cc1", "values": [{"measurement": "Activity", "setting": "Bel-7402 [1]", "result": 22.21, "unit": "%"}, {"measurement": "Activity", "setting": "Bel-7402 [2]", "result": 41.23, "unit": "%"}, {"measurement": "Activity", "setting": "Bel-7402 [3]", "result": "Active"}, {"measurement": "selectivity ratio at 72 h", "setting": "[4]", "result": 24}, {"measurement": "viability at 0.9 µM", "setting": "Bel-7402 [5]", "result": 72.5, "unit": "%"}, {"measurement": "Activity", "setting": "Bel-7402 [6]", "result": "Active"}, {"measurement": "Activity", "setting": "Bel-7402 [7]", "result": 58.59, "unit": "%"}, {"measurement": "Activity", "setting": "Bel-7402 [8]", "result": 0.11, "unit": "%"}, {"measurement": "Activity", "setting": "Bel-7402 [9]", "result": 37.37, "unit": "%"}, {"measurement": "Activity", "setting": "Bel-7402 [10]", "result": "Active"}, {"measurement": "Activity", "setting": "[11]", "result": "Active"}, {"measurement": "Activity", "setting": "Bel-7402 [12]", "result": 81.5, "unit": "%"}, {"measurement": "Activity", "setting": "Bel-7402 [13]", "result": "Dose-dependent effect"}, {"measurement": "Activity", "setting": "Bel-7402 [14]", "result": 15.91, "unit": "%"}, {"measurement": "IC50", "setting": "SGC-7901", "result": 4.36, "unit": "µM"}, {"measurement": "Activity", "setting": "Bel-7402 [15]", "result": 0.06, "unit": "%"}, {"measurement": "Activity", "setting": "Bel-7402 [16]", "result": "Active"}, {"measurement": "viability at 1.8 µM", "setting": "Bel-7402 [17]", "result": 43.6, "unit": "%"}, {"measurement": "IC50", "setting": "K562", "result": 1010, "unit": "nM"}, {"measurement": "Activity", "setting": "Bel-7402 [18]", "result": 12.3, "unit": "%"}, {"measurement": "Activity", "setting": "Bel-7402 [19]", "result": "Active"}, {"measurement": "viability at 0.45 µM", "setting": "Bel-7402 [20]", "result": 82.2, "unit": "%"}, {"measurement": "Activity", "setting": "Bel-7402 [21]", "result": 40.42, "unit": "%"}, {"measurement": "IC50", "setting": "Bel-7402 [22]", "result": 880, "unit": "nM"}, {"measurement": "Activity", "setting": "Bel-7402 [23]", "result": 18.48, "unit": "%"}, {"measurement": "Activity", "setting": "Bel-7402 [24]", "result": 1.05, "unit": "%"}]}
